Experimental data pooled from the literature.
Lines come from different studies, so protocols differ.
Target: Fibroblast growth factor receptor 1 (FGFR1, Homo sapiens, UniProt P11362)

C[C@H](NC(=O)c1cnc2n1[C@](C)(Cc1ccc(C#N)cc1)C(=O)N2c1cc(Cl)c(F)c(Cl)c1)C(=O)NC1(c2ccccn2)CC1 — remaining binding (cell-free assay, competition with immobilised ligand; 1 µM): 100%
N[C@H]1CCN(c2nccc(-c3cnn4ncccc34)n2)C1 — remaining binding (binding; 1 µM): 100%
C=CC(=O)N1CCC(C(=O)NCC(=O)N2CCN(c3nc(-c4cnc(N)nc4C(F)F)nc(N4CCOCC4)n3)CC2)CC1 — remaining binding (binding, competition with immobilised ligand; 1 µM): 100%
CCN1CCN(Cc2ccc(C(=O)Nc3ccc(C)c(Oc4ccc5c(c4)CC(=O)N5)c3)cc2C(F)(F)F)CC1 — remaining binding (binding, competition with immobilised ligand; 1 µM): 78%
O=C(NCCCN1CCOCC1)c1ccc(Nc2ncc(Cl)c(-c3ccc(Cl)s3)n2)cc1 — remaining binding (binding, competition with immobilised ligand; 1 µM): 27%
CN(C)c1ncc(F)c(-c2cnn3ncccc23)n1 — remaining binding (binding; 1 µM): 100%
O=C(Nc1c[nH]nc1C(=O)NC1CCNCC1)c1cc(F)cc(F)c1 — remaining binding (binding, competition with immobilised ligand; 1 µM): 100%
O=C(NCCCN1CCOCC1)c1ccc(Nc2nccc(-c3cc4ccccc4s3)n2)cc1 — remaining binding (binding, competition with immobilised ligand; 1 µM): 88%
COc1cnc(Nc2cccc(S(N)(=O)=O)c2)nc1N1CCN(c2ccccc2)CC1 — remaining binding (binding, competition with immobilised ligand; 1 µM): 100%
COc1ccnn2ncc(-c3ccnc(N(C)C)n3)c12 — remaining binding (binding; 1 µM): 86%
Nc1ncc2c(n1)-c1c([nH]c3ccc(C#CC4CC4)cc13)CCCC2 — remaining binding (binding, competition with immobilised ligand; 1 µM): 79%
CN(C)C(=O)Cn1cc(-c2nc([C@@](C)(c3ccc(-c4cnc(N)nc4)cc3)C3CC3)no2)cn1 — remaining binding (cell-free assay, competition with immobilised ligand; 1 µM): 95%
CN(CCCC(F)(F)F)c1nccc(-c2cnn3ncccc23)n1 — remaining binding (binding; 1 µM): 46%
CC1=C(C#N)[C@@H](c2ccc3[nH]nc(C)c3c2)C(C#N)=C(c2ccc(Cl)cc2)N1 — remaining binding (cell-free assay, competition with immobilised ligand; 1 µM): 86.6%
Cc1cnn2ncc(-c3ccnc(N(C)C)n3)c2c1 — remaining binding (binding; 1 µM): 100%
CS(=O)(=O)NCC[C@H](NC(=O)c1cncc2c1cnn2-c1ccc(F)cc1)c1ccnc(S(C)(=O)=O)c1 — remaining binding (cell-free assay, competition with immobilised ligand; 1 µM): 87%
Cc1cnc(Nc2ccc(C(=O)N3CCC(N4CCCC4)CC3)cc2)nc1-c1cc2ccccc2s1 — remaining binding (binding, competition with immobilised ligand; 1 µM): 10%
FC(F)(F)Oc1cccc(-c2cnc3ccc(-c4ccncc4)nn23)c1 — remaining binding (cell-free assay, competition with immobilised ligand; 5 µM): 72%
C[C@@H]1CCN(c2nccc(-c3cnn4ncccc34)n2)C1 — remaining binding (binding; 1 µM): 100%
O=C(O)[C@H]1[C@H](Cn2nnc3ccccc3c2=O)CC[C@@H]1C(=O)c1ccc(OCCC2CCOCC2)cc1 — remaining binding (cell-free assay, competition with immobilised ligand; 1 µM): 98%
c1cnn2ncc(-c3ccnc(N4CCC45COC5)n3)c2c1 — remaining binding (binding; 1 µM): 100%
CNC(=O)Nc1ccc2c(c1)CC[C@@]21OC(=O)N(CC(=O)N(Cc2ccc(F)cc2)[C@@H](C)C(F)(F)F)C1=O — remaining binding (cell-free assay, competition with immobilised ligand; 1 µM): 82%
